From ChEMBL document CHEMBL1149594, “Synthesis and HCV inhibitory properties of 9-deaza- and 7,9-dideaza-7-oxa-2'-C-methyladenosine” (Bioorg Med Chem, 2007) come the findings set out here.

For orientation: CC50 means the concentration at which the toxic effect on the cells reaches its halfway point. Broadly, the EC50 is the concentration giving half of the maximal effect.

SMILES strings stand for the structures.

Series [1] in a line: Cytotoxicity against Huh7 cells after 24 hrs by MTS assay. The series is classed as cell-based, Huh-7. The note with it: human. The method in brief: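 Nucleoside cytotoxicity in the replicon-bearing Huh-7 cells, measured by MTS assay after 24 h exposure. Result expressed as CC50.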
In general terms: Tetrazolium assays rely on reduction of a dye to a coloured formazan, in cell work by metabolically active cells.

Series [2] deals with Hepatitis C virus. The series can be described thus: Antiviral activity against HCV genotype 1b in Huh7 cells assessed as inhibition of viral RNA replication after 72 hrs by ribonuclease protection assay. The series is classed as functional, organism-based, Hepacivirus hominis. The note with it: Huh-7, 72 h. The procedure, abridged: (§1)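 Huh-7 (HB-1) cells carrying a subgenomic bicistronic neomycin-resistance replicon from HCV genotype 1b. Compound incubated with cells 24 h or 72 h. Intracellular replicon RNA then quantified by in situ ribonuclease protection. EC50 taken as the mean of at least two separate determinations.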

Series [3] concerns Hepatitis C virus. The series can be described thus: Antiviral activity against HCV genotype 1b in Huh7 cells assessed as inhibition of viral RNA replication after 24 hrs by ribonuclease protection assay. Particulars: Huh-7, 24 h. The series is classed as functional, organism-based, Hepacivirus hominis. The procedure, abridged: as §1

As for `C[C@@]1(O)[C@H](O)[C@@H](CO)O[C@H]1c1coc2c(N)ncnc12`, the half-maximal cytotoxic concentration (CC50) at 24 h in series [1] was above 100 µM. The EC50 in series [2] turned out to be 8.1 µM; in series [3] it was 22 µM.
In the same order, the values of `C[C@@]1(O)[C@H](O)[C@@H](CO)O[C@H]1c1c[nH]c2c(N)ncnc12` are above 100 µM, 59.7 µM and above 100 µM.
In the same order, the values of `C[C@@]1(O)[C@H](O)[C@@H](CO)O[C@H]1n1cnc2c(N)ncnc21` are above 100 µM, 0.2 µM and 0.25 µM.
`C[C@@]1(O)[C@H](O)[C@@H](CO)O[C@H]1n1ccc2c(N)ncnc21` [BETA-2'-C-METHYL-7-DEAZA-ADENOSINE] gave a cytotoxic concentration (CC50) at 24 h in series [1] above 100 µM. For the same compound, the concentration for a half-maximal effect (EC50) in series [2] is 0.11 µM; in series [3], 0.3 µM.
The corresponding values for `CC(C)[C@H](N)C(=O)O[C@@H]1[C@@H](CO)O[C@@H](n2ccc(N)nc2=O)[C@]1(C)O` [VALOPICITABINE] are above 100 µM, 1.5 µM and 7.45 µM.
